# Test results: ChEMBL document CHEMBL4513216, “Probing the Open Global Health Chemical Diversity Library for Multistage-Active Starting Points for Next-Generation Antimalarials” (ACS Infect Dis, 2020)
# Experiment: Toxicity liver stage against HepG2, at 10uM
# Format: cell-based
# Parameters: test concentration 10 uM, cell line HepG2-A16-CD81EGFP
# Conditions: human, HepG2-A16-CD81EGFP cells; read-out: INHIBITION
# Summary of the method: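 Uninfected HepG2-A16-CD81EGFP cells, 3 × 10^3 per well, 1536-well, plated on prespotted compound at 10 μM final, parasite-free screening media added to match infected plates; puromycin 10 μM positive, DMSO 0.5% negative; run in parallel with 48 h PbLuc assay at 37 °C, 5% CO2; viability by CellTiter-Glo luminescence, normalized to controls.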
row,Structure (SMILES),cytotoxicity at 10 µM [%]
1,Cc1nc(CN2CCCN(Cc3nc4c(F)cccc4[nH]3)CC2)no1,0.601
2,CCOCCN1CCc2cncnc2C1,-20.7
3,CC(C)N(C(=O)c1ccccc1-c1nc2c([nH]1)CCNC2)C(C)C,-45
4,Cc1ccc([C@H]2CN(C(=O)CC3CCC3)C[C@@H]2N)o1,5.89
5,Cc1nc(-c2cnn(C)c2)sc1C(=O)NCc1cccc(CN(C)C)c1,2.46
6,CCN1CCN(C[C@@H]2CN(c3ncc(Cl)cc3F)C[C@@H]2CO)CC1,-7.06
7,CC(=O)N[C@@H]1CN(C(=O)CC2CC2)C[C@H]1O,-7.1
8,COCCNc1nnc(S(=O)(=O)CCC(C)(C)C#N)s1,10.7
9,COCCS(=O)(=O)Cc1nnnn1-c1ccccc1,-9.4
10,O=C(NC1CCCN(c2ccccn2)C1)C1(c2ccccc2F)CC1 (stereo unspecified),7.79
11,CC(CS(C)(=O)=O)NC(=O)N1CC2(CCCC2)c2ccccc21 (stereo unspecified),-4.34
12,O=C(NCc1ccc(N2CC=CC2)cc1)Nc1nnc(C2CC2)s1,7.25
13,Cc1ncncc1C(=O)N1CCOC(c2nc(C(C)C)n[nH]2)C1 (stereo unspecified),-4.98
14,CC(C)CNC(=O)N1C[C@H]2CC[C@@]3(N=C(c4ccccc4)NC3=O)[C@H]2C1,-5.82
15,CCn1ncc2c1C(COC)CN(Cc1cccnc1)C2 (stereo unspecified),0.588
16,O=C(CCc1nccs1)N1CCN(c2nccs2)CC1,-21.8
17,CCn1ccnc1CNCC1CCCN1c1cccnn1 (stereo unspecified),-1.28
18,CC1c2ncc(CNC(=O)C3CC3)n2CCN1Cc1nccs1 (stereo unspecified),-5.43
19,CC(OCc1ccccc1)C(=O)NC1CCN(CC(N)=O)CC1 (stereo unspecified),-3.45
20,Cc1nc(CN2CC[C@H](OCC3CC3)[C@@H]2Cc2cccnc2)cs1,0.15
21,Cc1ccc(CN2CCC[C@@H]3CN(C(=O)c4ccco4)C[C@@H]32)o1,8.83
22,CNc1cc(C)nc(C2CN(Cc3cncs3)CCO2)c1 (stereo unspecified),-12.3
23,CCn1cnnc1CNC(=O)N1CCN(c2nccs2)CC1,-2.72

row,Structure (SMILES),cytotoxicity at 10 µM [%]
1,Cc1ccc(NC(=O)c2n[nH]c(-n3cnnc3)n2)cc1C,-1.4
2,CCOc1ccccc1CCC(=O)Nc1c(C)nn(C)c1C,-3.91
3,O=C(c1ccccc1F)N1CCC2(CC1)CC(N1CCCC1)CO2 (stereo unspecified),-120
4,CC(=O)N1CCN(C(=O)Cn2ccc3c(Cl)cccc32)CC1,-0.643
5,Cc1cc(S(=O)(=O)NCC(C)(O)CN(C)C)c(F)cc1F (stereo unspecified),10
6,CCN1CCN(C[C@@H]2CN(c3ncc(Cl)cc3Cl)C[C@@H]2CO)CC1,-6
7,COc1ccccc1C(=O)Nc1ccc(OC2CCN(C)CC2)cc1,-4.85
8,CC(=O)N1CC[C@H]2CC(=O)N(Cc3ccc4c(c3)OCO4)CC[C@H]2C1,-3.91
9,COc1cc(C(=O)N2CCC(Nc3cccnc3)CC2)ccc1C,-134
10,CC(CNC(=O)N1CCN(c2ncccn2)CC1)Cc1cccs1 (stereo unspecified),-7.9
11,CC(NCC1=Cc2cc(Cl)ccc2OC1)c1nnc2n1CCCC2 (stereo unspecified),-11.4
12,CCOc1ccnc(N2CCN(C(=O)c3cccnc3)CC2)n1,-5.19
13,CCOCC1CCN(C(=O)c2sc(C)cc2OC(F)F)CC1,7.95
14,O=C(CN1CCc2cncnc2C1)NCCOc1ccccc1,-6.78
15,CNC(=O)[C@@H]1C[C@H](N)CN1Cc1cc2cc(C)cc(C)c2[nH]c1=O,-1.72
16,O=C(NCc1ccco1)[C@H]1C[C@@H]2CCN(c3nncs3)C[C@H]2O1,1.84
17,Cn1nc(Cn2ccnc2)c2c1CN(c1ncccn1)C2,5.3
18,COc1nc2c(cc1C(=O)N1C[C@H](N)C[C@H]1C(=O)NC(C)C)CCC2,-9.49
19,Cc1nnc([C@H]2C[C@H]3OCC[C@H]3N(S(=O)(=O)CC(C)C)C2)o1,-5.27
20,CCCOC1CCCN(c2nc(COC)nc3c2cnn3C)C1 (stereo unspecified),-1.42
21,CCN1C[C@@H]2[C@@H](OC)CCN(C(=O)Cc3ccsc3)[C@@H]2C1,0.11
22,Cc1ccsc1CN1CCC(c2nnc(Cn3cccn3)n2C)CC1,-2.97
23,CC(CNCc1ccc2c(c1)n(C)c(=O)n2C)Oc1ccccn1 (stereo unspecified),6.27

row,Structure (SMILES),cytotoxicity at 10 µM [%]
1,CCN(c1ccc(C(=O)Nc2c(C)nn(C(C)C)c2C)cc1)C(C)C,-2.92
2,FC(F)c1nnc2ccc(N3CCC4(CCCCC4)C3)nn12,1.47
3,Cc1ccc(CN2CCc3c(nc4cc(C5CC5)nn4c3O)C2)s1,-3.69
4,Cc1cc(CNC(=O)NCC(O)c2cccc(F)c2)no1 (stereo unspecified),3.1
5,Cc1nc(C)n(CC2CCCN2Cc2cn3ccccc3n2)n1 (stereo unspecified),-3.05
6,Cc1nc(CN2CCOCC3(CCN(c4cccnc4)CC3)C2)cs1,-12.2
7,CC(C)n1ccnc1C1CCN(C(=O)c2cc[nH]n2)CC1,-3.28
8,CN(C)C(=O)Cn1c(C2CC2)c(CN2CCOCC2)c2cccnc21,-3.99
9,Cc1ccsc1CN(Cc1ncccc1C(=O)O)C1CC1,-5.8
10,O=C1CC(c2ccccc2)c2c(c(C(=O)O)cn2-c2ccccc2)N1 (stereo unspecified),-0.0616
11,CC(NC(=O)CNCCn1cccn1)c1ccc2c(c1)CCCC2 (stereo unspecified),-11.4
12,Cc1csc2c(N3CCC(NCCc4ccnn4C)CC3)ncnc12,0.429
13,CCC(CNC(=O)c1nc(=O)[nH][nH]1)Oc1cccc(C(F)(F)F)c1 (stereo unspecified),-6.25
14,Cc1nc(CN2CCCC(Cn3cc(CCO)nn3)C2)c[nH]1 (stereo unspecified),-21.1
15,O=C(NC[C@H]1CCCC[C@H]1O)c1cccc2[nH]c(-c3ccco3)nc12,-2.51
16,Cc1noc([C@@]23CCO[C@@H]2CCN(C(=O)C2CCOCC2)C3)n1,1.68
17,CCc1nc(C2CCCN(C(=O)NC(C)C)C2)no1 (stereo unspecified),-14
18,CCS(=O)(=O)N1CCC(c2nnc(CN3CCOCC3)n2C)CC1,17
19,N#Cc1cccnc1OC1CCNCC1,-8.99
20,O=C(CN(Cc1cccs1)C1CCS(=O)(=O)C1)NCCc1cccs1 (stereo unspecified),-11.5
21,Cc1noc(C2CCN(C(C)c3nc(C(C)(C)C)no3)CC2)n1 (stereo unspecified),4.13
22,CCN1C(=O)CCC12CCCN(Cc1nccs1)C2 (stereo unspecified),-73.5
23,CS(=O)(=O)NC1CCN(C(=O)CCn2cccn2)CC1,-7.74

row,Structure (SMILES),cytotoxicity at 10 µM [%]
1,O=C(NC1CC(=O)N(C2Cc3ccccc3C2)C1)c1ccoc1 (stereo unspecified),-2.4
2,CCNc1cc(N2CCN(C(=O)c3ccc(OC)cc3)CC2)nc(C)n1,-3.45
3,COc1ccc(OC(F)F)c(NCC(=O)NCC(=O)N2CCCC2)c1,-0.77
4,COCCN1C(=O)C2(CCN(CC3CC3)CC2)c2ccccc21,-115
5,Cn1cccc1CN1CCC2(CC1)CC(Oc1cccnc1)C2,13.4
6,O=C(NCCC1CC1)NCc1cccc(-n2ccnc2)c1,19.7
7,O=C(c1ccc(Cl)cc1)N1CCCn2nnc(Cn3cccn3)c2C1,-10.3
8,Cc1cccc(C2CCCN(C(=O)C3CCN(CC(N)=O)CC3)C2)c1 (stereo unspecified),-7.18
9,Cc1csc(N2CCCN(C(=O)C3(C#N)CCCCC3)CC2)n1,-2.45
10,CCOCCC(=O)N1C[C@@H]2CC[C@H]1CN(Cc1ccncc1)C2,-11.1
11,CCn1cc(NC(=O)NCc2ccc(CO)c(F)c2)cn1,8.69
12,Cc1ccc(S(=O)(=O)N2CSCC2C(=O)N(C)C2CC2)cc1Cl (stereo unspecified),-9.42
13,CC(C)c1cc(C(=O)N2CCCC(c3cc(=O)nc4n3CCC4)C2)no1 (stereo unspecified),0.983
14,c1cc(-c2nc(CN3CCn4c(nnc4C4CC4)C3)cs2)cs1,-2.22
15,c1cnc(N2CC3(CCN(Cc4ccncc4)C3)C2)nc1,-82.8
16,CCCN(Cc1cccnc1)Cc1ccc(C2CCCCO2)o1 (stereo unspecified),1.97
17,O=C(c1cc(C2CCCCN2CCO)n[nH]1)N1CCOCC1 (stereo unspecified),-24.5
18,Cc1ncsc1CNCC(C)c1nc2ccccc2o1 (stereo unspecified),4.17
19,COCCCS(=O)(=O)N1CCN(c2cccc(O)c2)CC1,4.42
20,Nc1ncc(C(=O)N2CCC(O)(CO)CC2)c(-c2ccccc2)n1,-144
21,CCCc1nc(C)cc(NCc2ccc(S(N)(=O)=O)cc2)n1,10.3
22,O=C(c1cccc(Cl)c1Cl)N1CCN(CC(O)Cn2cccn2)CC1 (stereo unspecified),-14.3
23,O=C1CCC2(CCC(NC(=O)NCc3cccnc3)CC2)N1 (stereo unspecified),-5.25

row,Structure (SMILES),cytotoxicity at 10 µM [%]
1,O=C(CN1CCCC1Cn1cncn1)NCC1(c2ccccc2)CC1 (stereo unspecified),4.74
2,CC(C)COCC1CN(Cc2cnn(C)c2)Cc2ncn(C)c21 (stereo unspecified),0.588
3,O=C(CCN1CCOCC1)NC1CCCN(CC2CCCCC2)C1 (stereo unspecified),1.64
4,CC(C#N)CN(C)Cc1cc(Cl)cc2cccnc12 (stereo unspecified),-48.5
5,COc1ccc(Cl)cc1CCNC(=O)N(C)CC1CCOC1 (stereo unspecified),7.17
6,COc1c(CNCc2ccc(C(=O)NC3CC3)cc2)c(C)nn1C,3.18
7,COc1ccc2c(ccn2CCCN)c1,-3.91
8,COc1cc(C)nc(N2CCN(C(C)c3nc(C)no3)CC2)n1 (stereo unspecified),3.55
9,CCOC1CCCN(C(=O)Nc2cnn(CC(F)F)c2)C1 (stereo unspecified),-1.84
10,CNc1nc(CNC(=O)Nc2ccc(OC(C)C)cc2C)cs1,26.4
11,COc1ncc(NCc2cccc(C#N)c2)cc1C(N)=O,5.85
12,CC(c1ccon1)N(C)C(=O)C1CCN(C2CCCCC2)CC1 (stereo unspecified),-20.2
13,COC(=O)c1ccc(N2CCN(C(=O)C3CC3)C(C)C2)cc1 (stereo unspecified),-1.07
14,Cn1c(C(=O)N2CCOCC2)nc2c1CCN(c1ncccn1)C2,1.7
15,c1ccc2sc(N3CCOC(Cn4cccn4)C3)nc2c1 (stereo unspecified),-12.8
16,CO[C@@H]1CCN(C(=O)c2ccsc2)[C@@H]2CN(CC3CC3)C[C@@H]21,-3.1
17,CC(C)NC(=O)CC1COC2(CCN(Cc3ccccc3)CC2)C1 (stereo unspecified),6.38
18,OC1(Cn2ccc3ncccc32)CCN(Cc2cc(F)cc(F)c2)CC1,-5.41
19,CC(C)NC(=O)NC(C)c1ccc(-c2ccncc2)cc1 (stereo unspecified),0.67
